High-throughput results deposited in PubChem by several laboratories.
Only some compounds are listed: those with a hit (about 1.5% of all), similar ones and a draw of the others.
NS3 helicase inh = blocks Hepatitis C virus NS3 helicase unwinding | NS3 helicase DNA unwinding, Cy5 molecular beacon fluorescence | inhibition, % at 10.9 µM | 290,000 tested, 0.56% active | AID 1800;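 active = inhibition above the mean of all tested compounds plus 3 SD, set per campaign, cut at about 35% in these data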;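 note: 0% = DMSO wells and 100% = thioflavine S control wells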
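assay system = NS3 helicase fragment of HCV | buffer or medium = MOPS pH 6.5, MgCl2, DTT, Tween20, BSA | timing = 60 min unwinding reaction at 25 °C after ATP addition | signal = Cy5 beacon fluorescence read at start and 1 h | read-out basis = % inhibition of unwinding | control set = low DMSO, high thioflavine S at 110 µM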
NSD2 HMT inh = inhibitors of human histone methyltransferase NSD2; O96028; NSD2 peptide methylation, AlphaScreen, 120 min; inhibition, % at 12.5 µM; 310,000 tested, 0.54% active
CASP6 VEID inh = blocks human caspase-6 cleavage activity | P55212 | purified caspase-6, Z-VEID-R110 cleavage fluorescence | inhibition, % at 12.5 µM | 350,000 tested, 0.53% active;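 active = mean inhibition across replicates at least about 35%, with every replicate also reaching that limit, limit read from the data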;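 note: 0% = median of neutral control wells and 100% = no fluorescence left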
Target sequence (P55212 24-179 limits assumed): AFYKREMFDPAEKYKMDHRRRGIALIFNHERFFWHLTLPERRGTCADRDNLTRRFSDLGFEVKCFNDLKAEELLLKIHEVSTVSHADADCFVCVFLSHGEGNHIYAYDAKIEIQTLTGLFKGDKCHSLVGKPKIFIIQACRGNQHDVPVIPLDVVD
Target sequence (P55212 194-293 limits assumed): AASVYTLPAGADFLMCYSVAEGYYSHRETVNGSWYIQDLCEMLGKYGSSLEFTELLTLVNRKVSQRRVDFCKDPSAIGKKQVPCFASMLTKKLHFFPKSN
DNMT1 inh = inhibitors of human DNMT1; AID 588458; inhibition (reported as % activation of signal), % at 10 µM; P26358; 360,000 tested, 0.83% active; DNMT1 molecular beacon, Hinp1I cleavage, fluorescence
Alpha artifact = interferes with AlphaScreen signal, flagging NSD2 false positives; AID 1053174; AlphaScreen artifact counterscreen, preloaded methylated H4 peptide; shares compounds with NSD2 HMT inh; AC35, µM (series often up to 10 µM), inactives show at the highest dose activity change, negative = signal loss; 1,500 tested, 9.4% active; call rule not given here
Active calls of the source: *. Cut-off read from the data, not from the text of the source, unless noted: active = inhibition above about 50%; inactive = the rest.

How did O=C(N[C@H]1CC[C@@H](CCn2cc(-c3ccccn3)nn2)O[C@@H]1CO)c1cccnc1 do in these assays?
CASP6 VEID inh: 1

How did O=C(NCCN1CCOCC1)NC1(C(F)(F)F)Oc2ccccc2O1 do in these assays?
NS3 helicase inh: 5; NSD2 HMT inh: 55*; DNMT1 inh: 3; Alpha artifact: 2%

What do the screens show for `O=[N+]([O-])c1ccccc1-c1ccc(C(=S)N2CCCC2)o1`?
NS3 helicase inh: 10; NSD2 HMT inh: 65*; CASP6 VEID inh: 11; DNMT1 inh: -8; Alpha artifact: -9%

Results for O=C(Nc1cccc(C(F)(F)F)c1)c1cc(-c2ccco2)on1 ?
NS3 helicase inh: 1; NSD2 HMT inh: 92*; CASP6 VEID inh: -1; DNMT1 inh: -15; Alpha artifact: -2%

What do the screens show for `C=CCn1c(NS(=O)(=O)c2ccccc2)c(S(=O)(=O)c2ccc(C)cc2)c2nc3ccccc3nc21`?
NS3 helicase inh: 24; NSD2 HMT inh: 115*; CASP6 VEID inh: 23; DNMT1 inh: -3; Alpha artifact: -6%

How did O=c1cc(C=NNc2ccccc2)[nH]c(=O)[nH]1 do in these assays?
NSD2 HMT inh: 52*; CASP6 VEID inh: -1; DNMT1 inh: 0; Alpha artifact: -5%

How did Cc1cc(C(=O)COc2cccc(-n3cnnn3)c2)c(C)n1-c1ccccc1 do in these assays?
NS3 helicase inh: -2; NSD2 HMT inh: 56*; DNMT1 inh: -4; Alpha artifact: -1%

How did CN1CCCCCC1=Nc1ccc([N+](=O)[O-])cc1 do in these assays?
NSD2 HMT inh: 57*; CASP6 VEID inh: -3; DNMT1 inh: 3; Alpha artifact: -2%

Results for O=C(C[C@@H]1C=C[C@@H](NC(=O)c2ccccc2)[C@@H](CO)O1)NCc1ccncn1 ?
CASP6 VEID inh: 2

How did NS(=O)(=O)c1ccc(S(=O)(=O)N2CCN(C3CCCC3)CC2)cc1 do in these assays?
NS3 helicase inh: 0; NSD2 HMT inh: 118*; CASP6 VEID inh: 2; DNMT1 inh: 1; Alpha artifact: -1%

How did Cc1ccc(NC(=S)Nc2cccc3cnccc23)cc1 do in these assays?
NS3 helicase inh: 14; NSD2 HMT inh: 101*; CASP6 VEID inh: 80*; DNMT1 inh: -13; Alpha artifact: 0%

What do the screens show for `S=c1[nH]nc(CSCCOc2ccccc2)o1`?
NS3 helicase inh: 28; NSD2 HMT inh: 0; CASP6 VEID inh: -5; DNMT1 inh: 1

What do the screens show for `COCc1[nH][nH]c(=O)c1C=NCC(=O)OC`?
NS3 helicase inh: -8; NSD2 HMT inh: 51*; CASP6 VEID inh: -5; DNMT1 inh: -1; Alpha artifact: -6%

What do the screens show for `CC(=O)N1[C@H](CO)[C@H](c2ccc(-c3cccnc3)cc2)[C@H]1CNC(=O)C1CC1`?
CASP6 VEID inh: 6

Results for O=C(O)c1cc(N2C(=O)C=CC2=O)cc(N2C(=O)C=CC2=O)c1 ?
NSD2 HMT inh: 88*; CASP6 VEID inh: 61*; DNMT1 inh: 82*; Alpha artifact: -8%

What do the screens show for `Nc1c(C(=O)CCC(=O)O)oc2ccc(Cl)cc12`?
NS3 helicase inh: -6; CASP6 VEID inh: 5; DNMT1 inh: -2

How did CCOCCCNC(=S)N1CCN(CC)CC1 do in these assays?
NS3 helicase inh: -11; NSD2 HMT inh: 5; CASP6 VEID inh: 1; DNMT1 inh: 0

How did C=CCn1c(-c2ccc(OC)cc2)nc2nc3ccccc3nc21 do in these assays?
NS3 helicase inh: -6; NSD2 HMT inh: 67*; DNMT1 inh: -6; Alpha artifact: 1%

How did N#C[C@H]1[C@@H](c2ccccc2C2=CCCC2)[C@@H](CO)N1C(=O)c1cccc(F)c1 do in these assays?
CASP6 VEID inh: 1

Results for C[C@@H]1CN([C@H](C)CO)C(=O)c2cccc(NC(=O)c3nc4ccccc4s3)c2O[C@@H]1CN(C)Cc1ccncc1 ?
CASP6 VEID inh: 6
